Rows were chosen to be rich in hits. Some 1.8% of all compounds tested hit in one or more screens of this group.
HKDC1 inh: inhibitors of human hexokinase HKDC1; recombinant HKDC1, G6PDH/diaphorase resazurin coupled fluorescence; inhibition, % at 20 µM; hit rate 0.16% among 340,000;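 active means inhibition above about 35% when tested at 20 µM, limit read from the data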
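test system = in-house recombinant HK5 (HKDC1) enzyme | amount = HKDC1 at 5 µg/mL | control set = DMSO-enzyme wells negative, buffer-substituted wells positive | compound = one dose of 20 µM, 1% DMSO | schedule = reaction time 90 min, room temperature, protected from light | technique = resorufin fluorescence at 613 nm | reagent = glucose with 1 mM ATP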
AI-2 QS modul: modulators of Vibrio harveyi AI-2 quorum sensing system. hit rate 0.4% among 300,000. activity change, % at 7.5 µM. Vibrio harveyi JMH597 AI-2 luminescence/OD600 ratio, 9 h; active compounds read low; strain lacks LuxN and CqsS sensors; 0 = neutral-control median; in the data active means activity change below about -75%, passing the limit was not always enough; inconclusive means no clear call, values can overlap the other calls;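 further: luminescence divided by OD600 gain over 9 h not by final OD600 alone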
LANA-H2B inh: blocks KSHV LANA binding to histone H2A/H2B | Q9QR71 | cell-free LANA-H2A/H2B peptide, fluorescence polarization | inhibition, % (no concentration beside the values) | hit rate 0.6% among 320,000 | AID 2629; in the data active means inhibition mostly above about 10%, no sharp cut-off; inactive means mostly below about 6.7%
ATG4B inh: ATG4B (human) cysteine protease inhibition. Q9Y4P1. ATG4B cleavage of LC3-PLA2, NBD-HPC fluorescence, 1 h. inhibition, % at 8.33 µM. hit rate 0.51% among 340,000; in the data active means inhibition above about 40%
Target sequence (Q9Y4P1 whole entry, looked up): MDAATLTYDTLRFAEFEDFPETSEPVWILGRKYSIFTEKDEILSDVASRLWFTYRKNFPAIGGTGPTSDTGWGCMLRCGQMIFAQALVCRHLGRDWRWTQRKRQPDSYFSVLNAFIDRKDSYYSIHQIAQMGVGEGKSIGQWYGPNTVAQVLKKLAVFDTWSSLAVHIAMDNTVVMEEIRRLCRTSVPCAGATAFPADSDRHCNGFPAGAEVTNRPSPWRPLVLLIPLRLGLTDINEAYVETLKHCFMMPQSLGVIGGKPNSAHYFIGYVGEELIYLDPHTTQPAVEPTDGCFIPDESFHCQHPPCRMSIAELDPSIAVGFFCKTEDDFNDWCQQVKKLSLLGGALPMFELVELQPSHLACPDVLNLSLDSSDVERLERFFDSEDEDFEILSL
HDAC3 inh: human HDAC3 inhibition | hit rate 0.15% among 320,000 | recombinant HDAC3, fluorogenic peptide/trypsin coupled, fluorescence | O15379 | inhibition, % at 8.3 µM; in the data active means inhibition above about 26%, passing the limit was not always enough; inconclusive means no clear call, values can overlap the other calls
A1 inh: inhibitors of the anti-apoptotic protein A1, read as caspase activation. MEF A1-2A-BIM cells, Caspase-Glo 3/7 luminescence, 3 h; percent of clofoctol response, vehicle zero. caspase activation, % (no concentration beside the values). hit rate 0.066% among 330,000;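 active means over half of replicate activation scores above 10%, or exactly half above 10 with the replicate mean above 10; inconclusive means replicate mean below 10 yet half the replicates above 10; inactive means over half of replicates below 10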
A number is an active result; n = inactive; u = inconclusive; x = no result given; + = active, no number.

SMILES	HKDC1 inh	AI-2 QS modul	LANA-H2B inh	ATG4B inh	HDAC3 inh	A1 inh
CN(C)S(=O)(=O)c1cccc(NC(=O)c2cccc(S(=O)(=O)N3CCCCCC3)c2)c1	n	x	x	n	x	x
Cc1ccc[n+](-c2nc([O-])sc2C=O)c1	n	x	29.3	n	n	n
CCOc1ccc(CN2C(=O)CC(=O)N(S(=O)(=O)c3ccc(OCC)cc3)C2=O)cc1	n	n	n	n	n	n
Cc1cc(Cl)n2c(nc3cc(F)c(F)cc32)c1C#N	n	-96	x	n	x	x
CN1CCc2cccc3c2[C@@H]1Cc1ccc(O)c(O)c1-3	n	n	+	n	x	x
O=C1/C(=C/c2cccs2)CCC/C1=C\c1cccs1	n	n	n	n	n	n
CCC1(CC)SC(N)=NC1=O	n	x	x	n	x	x
COc1ccc(NC(=O)CSc2nc3sc(C)cc3c(=O)n2C)c(OC)c1	n	n	16	n	n	n
O=C(Nc1cccc2ncccc12)c1ccc([N+](=O)[O-])o1	n	-108.6	n	n	n	n
O=C1C=CC(=O)N1c1cccc(-c2ccccc2)c1	n	-212	n	n	n	13
Cc1cc(C)cc(NC(=O)N2CCCN(c3ncccc3[N+](=O)[O-])CC2)c1	n	n	14	n	n	n
CCN(C(=O)COC(=O)c1ccccc1OCc1ccc(Cl)cc1)C1CCS(=O)(=O)C1 (stereo not given)	n	x	n	n	n	n
Cc1cccc2c1CCCC2=O	n	x	x	n	x	x
CC(=O)Nc1ccc(NC(=O)CCCN2C(=O)c3ccccc3C2=O)cc1	n	n	n	n	n	n
CC(O)c1cc2c(s1)c1cnn(Cc3ccccc3F)c(=O)c1n2C (stereo not given)	n	x	x	n	x	x
Cn1c(=S)oc2ccccc21	n	n	n	n	n	n
CCCCCC1(C)NC(=S)N(c2ccccc2)N1 (stereo not given)	n	n	n	n	n	n
COc1ccc(NC(=O)COC(=O)c2ccc([N+](=O)[O-])o2)cc1Cl	n	-89	n	n	n	n
Cc1cc(C(=O)N2CCCC2C(=O)O)c(C)o1 (stereo not given)	n	n	17.8	n	n	x
CCOC(=O)C1C(=O)CC(C)(O)C(C(=O)OCC)C1c1ccc(F)cc1 (stereo not given)	n	n	n	n	n	n
COc1cccc(C(=O)Oc2cc(N)n(S(=O)(=O)c3ccc(C)cc3)n2)c1OC	n	n	n	n	53	n
COc1cc(C(=O)NCC(=O)NCCN2C(=O)S/C(=C\c3ccccc3Cl)C2=O)cc(OC)c1OC	n	n	n	n	n	n
Cc1ccc(C)c(OCCSc2nnc(-c3cccnc3)n2N)c1	n	n	n	n	n	n
N#Cc1ccccc1OCC(=O)Nc1cc(S(=O)(=O)N2CCCCC2)ccc1N1CCOCC1	n	x	x	n	x	x
COc1cccc(C(=O)NC2CC3CCCC(C2)N3CC(=O)Nc2ccc(N(C)C)cc2)c1 (stereo not given)	n	n	27	n	n	n
SMILES	HKDC1 inh	AI-2 QS modul	LANA-H2B inh	ATG4B inh	HDAC3 inh	A1 inh
CCOc1ccc(-c2c(C#N)c(N)nc3sc(C(=O)c4ccccc4)c(N)c23)cc1	n	n	11	n	n	n
NC(=O)c1ccc(Nc2nnc(-c3ccc(O)cc3)c3ccccc23)cc1	n	n	x	n	n	n
CC(=O)c1[nH]c(C)c(C(=O)N2CCCC(Nc3ccc(C(C)C)cc3)C2)c1C (stereo not given)	n	n	x	n	x	x
CC(C)(CNc1ccc(S(=O)(=O)C(F)(F)F)cc1[N+](=O)[O-])N1CCOCC1	n	n	27	n	n	n
O=C(NNc1nc2ccccc2s1)c1ccc(F)cc1	n	-77	x	n	x	n
CCN(CC)S(=O)(=O)c1ccc(C(=O)NCCc2cc3c(OC)ccc(OC)c3[nH]c2=O)cc1	n	n	n	n	n	n
COc1ccc(CCn2c(C)nc3c(c(=O)c4ccccc4n3C)c2=O)cc1	n	n	11	n	n	n
Cc1cc(C)cc(N(CCC#N)C(=O)COC(=O)C2CCN(c3ccc(C(F)(F)F)cn3)CC2)c1	n	x	n	n	u	n
CC(=O)c1ccc(OCC(=O)OCC(=O)Nc2sccc2C(N)=O)cc1	n	x	15.7	n	n	n
Cc1nnnn1/C(=C\c1ccccc1)C(=O)OCC(=O)NC1CCCCC1	n	n	x	n	x	n
COc1ccc(C(=O)N2CCN(c3ccccc3)CC2)cc1S(=O)(=O)NC1CC1	n	x	x	n	x	x
Cc1cc(C)cc(NC(=O)COC(=O)c2ccc3c(c2)OCCO3)c1	n	x	12	n	n	n
O=C(CN(C(=O)CCC(=O)Nc1ccccn1)c1cccc(F)c1)NCc1ccc2c(c1)OCO2	n	n	n	n	n	n
COc1ccc(C2SCC(=O)N2c2ccc(F)cc2)cc1 (stereo not given)	n	n	n	n	n	n
Cn1c(Cn2c(=O)sc3ccccc32)nnc1SCC(=O)NC1CCCC1	n	n	16.8	n	n	n
CCOc1ccc(NC(=O)N(c2ccccc2)c2ccccc2)cc1	n	x	n	n	n	n
Cc1nc2ccc(C(C(F)(F)F)(C(F)(F)F)C(F)(F)F)cc2[nH]1	n	n	n	n	32	n
Nc1nc(SCC(=O)Nc2cccc(S(=O)(=O)N3CCCCCC3)c2)n[nH]1	n	n	171	n	n	n
O=C(O)c1cccc(-c2ccc(/C=N/Nc3ccc([N+](=O)[O-])cc3)o2)c1	n	n	n	n	n	n
CCCC(=O)Nc1ccccc1NC(C)=O	n	n	18	n	n	n
O=S(=O)(Nc1cc(Sc2cccc3cccnc23)c(O)c2ccccc12)c1ccccc1	x	n	x	x	x	x
COC(=O)C1(C(C[N+](=O)[O-])c2ccc(C)cc2)C(=O)NCC1c1ccco1 (stereo not given)	n	n	n	n	n	n
COc1ccc(/C=N/NS(=O)(=O)c2ccc(C)cc2)cc1	n	-83	n	n	n	n
COc1ccc(Cl)cc1NC(=O)NC1CCCCC1	n	n	21	n	n	n
CC(C)c1ccc(NS(=O)(=O)c2ccc3c(c2)NC(=O)CO3)cc1	n	-84.8	x	n	x	x
SMILES	HKDC1 inh	AI-2 QS modul	LANA-H2B inh	ATG4B inh	HDAC3 inh	A1 inh
Cc1ccc(C(=O)Nc2ccc(S(=O)(=O)Nc3ncccn3)cc2)cc1[N+](=O)[O-]	n	n	n	n	n	n
NNc1ccc(Cl)c(C(=O)O)c1	n	n	63.1	n	n	n
N/C(=N\OC(=O)C1CC1)c1ccc([N+](=O)[O-])s1	n	-87.8	n	n	n	n
CC1=Nc2ccccc2N=C(NC(=O)c2ccccc2)C1c1ccccc1 (stereo not given)	n	n	n	n	34	n
CCCCN(C(=O)C1CC(=O)N(c2ccc3c(c2)OCCO3)C1)c1c(N)n(CCCC)c(=O)[nH]c1=O (stereo not given)	n	n	25	n	n	n
O=C(CSc1nnc(-c2ccncc2)o1)Nc1ccc(F)c(F)c1	n	x	n	n	n	21

High-throughput results: PubChem BioAssay, several laboratories
